SMILES strings stand for the structures.

This is an account of results in ChEMBL document CHEMBL1157263, “Cytotoxic diacetylenic spiroketal enol ethers from Plagius flosculosus” (J Nat Prod, 2006).

Holding throughout (format): functional, cell-based
For assay [1], the system named is HL-60. As to the kind of experiment: Cytotoxicity against human HL60 after 20 hrs by WST1 assay. Conditions: HL-60, 20 h. An outline of the steps: (§1)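 WST-1 cell viability read-out after 2.5, 20 and 72 h exposure; compounds tested over 0.5 to 80 µM. Cells: CD4+ Jurkat T-cells (ATCC TIB-152), Bcl-2-transfected Jurkat, and HL-60 (ATCC CCL-240). Maximal standard deviation 10% (absolute).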
A general note: Tetrazolium assays rely on reduction of a dye to a coloured formazan, in cell work by metabolically active cells.

Assay [2] deals with Jurkat. As to the kind of experiment: Cytotoxicity against human Jurkat T cells after 20 hrs by WST1 assay. An outline of the steps: as §1
Assay [3] deals with Jurkat. As to the kind of experiment: Cytotoxicity against human Jurkat T cells overexpressing Bcl2 after 20 hrs by WST1 assay. An outline of the steps: as §1
Assay [4] concerns HL-60. Briefly: Induction of apoptosis in human HL60 cells by FACS. An outline of the steps: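 HL-60 cells (10^6 per sample) exposed 24 h, washed in cold PBS with 1% bovine calf serum and spun at 200g, 4 °C. Staining with annexin V-FITC (2 µg/mL) in HEPES binding buffer, pH 7.4, 10 min on ice in the dark, then 1 µg PI per tube. Flow cytometry within 20 min; annexin V-FITC-positive cells in the gated population scored apoptotic. Taxol 500 nM positive control, untreated negative control.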
On the technique in general: Flow cytometry measures light scatter and fluorescence of single cells or particles in a stream.

In general, IC50 refers to the concentration needed to halve the response being measured. A low value points to greater potency in that assay. With `CC#CC#C/C=C1/C=CC2(CCC(OC)O2)O1` (racemic) [FLOSCULIN C], the IC50 came out at 16.7 µM in the assay on HL-60 [1], 10.8 µM with Jurkat [2] and 16.9 µM in the assay on Jurkat [3].
`CC#CC#C/C=C1/C=C[C@]2(OC=CC2OC(C)=O)O1` (stereo partly drawn): the IC50 with HL-60 [1] turned out to be 4.2 µM; in the assay on Jurkat [2], 4.1 µM; in the assay with Jurkat [3], 5.2 µM. Further, the Activity entry in the assay with HL-60 [4] is “Dose-dependent effect”.
Take `CC#CC#C/C=C1\C=C[C@]2(OC=CC2OC(C)=O)O1` (stereo partly drawn): the IC50 with HL-60 [1] was 4 µM; in the assay on Jurkat [2], 6.4 µM; with Jurkat [3], 6.9 µM. The Activity entry in the assay on HL-60 [4] was “Dose-dependent effect”.
Regarding `CC#CC#C/C=C1\C=C[C@@]2(CC=CO2)O1`, the half-maximal inhibitory concentration (IC50) in the assay on HL-60 [1] stood at 6.1 µM; with Jurkat [2] it was 4.7 µM; in the assay with Jurkat [3], 8.4 µM.
As for `CC#CC#C/C=C1\C=CC2(CCC(OC)O2)O1` (racemic) [FLOSCULIN B], the IC50 in the assay with HL-60 [1] stood at 18.3 µM; with Jurkat [2] it was 15.2 µM; with Jurkat [3], 19.2 µM.
For `CC#CC#C/C=C1\C=C[C@@]2(CCCO2)O1` the same measures were 16.2 µM, 11.2 µM and 14.1 µM.
For the compound `CC#CC#C/C=C1/C=C[C@@]2(CC=CO2)O1`, the IC50 in the assay on HL-60 [1] was 5.6 µM; in the assay with Jurkat [2] it was 3.8 µM; in the assay with Jurkat [3] it was 7.2 µM.
Take `CC#CC#C/C=C1/O[C@@]2(OC=C[C@H]2OC(C)=O)[C@@H](O)[C@@H]1Cl` [FLOSCULIN A]: the 50% inhibitory concentration (IC50) in the assay on HL-60 [1] turned out to be 18.9 µM; with Jurkat [2], 13.2 µM; in the assay on Jurkat [3] it was 19.1 µM.
Turning to `C=C1C(=O)O[C@@H]2C[C@@H](C)[C@@H]3C=CC(=O)[C@@]3(C)[C@@H](O)[C@H]12` [HELENALIN], the IC50 in the assay on HL-60 [1] turned out to be 0.7 µM; in the assay on Jurkat [2], 0.46 µM.
